Test results reported in ChEMBL document CHEMBL1157765, “Synthesis of DOTA-conjugated multimeric [Tyr3]octreotide peptides via a combination of Cu(I)-catalyzed "click" cycloaddition and thio acid/sulfonyl azide "sulfo-click" amidation and their in vivo evaluation” (J Med Chem, 2010).

Assays:
Stomach [1] = test: Biodistribution in stomach of BALB/c mouse bearing rat AR42J cells at 0.37 MBq, iv after 24 hrs; assay type: ADME, organism-based, AR-42J; conditions: in vivo
Summary of the method: (§1)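 AR42J tumor grown in right flank of male BALB/c nude mice (20-25 g, 6-8 weeks) by sc injection of 5 × 10⁶ cells; used after ~2 weeks at 4-6 mm diameter. Groups of five received 0.37 MBq (0.1 μg) ¹¹¹In-DOTA conjugate iv via tail vein (labeled in 0.25 M NH₄OAc pH 5.5, 95 °C, 15 min). Tissues dissected at 2, 6 or 24 h, weighed, γ-counted against 1% injected-activity standards; %ID/g, mean ± SD.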

Blood [2] = test: Biodistribution in blood of BALB/c mouse bearing rat AR42J cells at 0.37 MBq, iv after 2 hrs under cold condition; assay type: ADME, organism-based, AR-42J; conditions: in vivo
Summary of the method: (§2)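 Receptor block: groups of three AR42J tumor-bearing male BALB/c nude mice co-injected iv via tail vein with 0.37 MBq (0.1 μg) ¹¹¹In-DOTA conjugate plus 50 μg octreotide. Killed by CO₂/O₂ at 2 h; blood, tumor and tissues dissected, weighed and γ-counted against 1% injected-activity standards; %ID/g reported as mean ± SD.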

Liver [3] = test: Biodistribution in liver of BALB/c mouse bearing rat AR42J cells at 0.37 MBq, iv after 24 hrs; assay type: ADME, organism-based, AR-42J; conditions: in vivo; summary of the method: as §1
Pancreas [4] = test: Biodistribution in pancreas of BALB/c mouse bearing rat AR42J cells at 0.37 MBq, iv after 6 hrs; assay type: ADME, organism-based, AR-42J; conditions: in vivo; summary of the method: as §1
Spleen [5] = test: Biodistribution in spleen of BALB/c mouse bearing rat AR42J cells at 0.37 MBq, iv after 2 hrs; assay type: ADME, organism-based, AR-42J; conditions: in vivo; summary of the method: as §1
Kidney [6] = test: Biodistribution in kidney of BALB/c mouse bearing rat AR42J cells at 0.37 MBq, iv after 24 hrs; assay type: ADME, organism-based, AR-42J; conditions: in vivo; summary of the method: as §1
Kidney [7] = test: Biodistribution in kidney of BALB/c mouse bearing rat AR42J cells at 0.37 MBq, iv after 2 hrs; assay type: ADME, organism-based, AR-42J; conditions: in vivo; summary of the method: as §1
Spleen [8] = test: Biodistribution in spleen of BALB/c mouse bearing rat AR42J cells at 0.37 MBq, iv after 6 hrs; assay type: ADME, organism-based, AR-42J; conditions: in vivo; summary of the method: as §1
Liver [9] = test: Biodistribution in liver of BALB/c mouse bearing rat AR42J cells at 0.37 MBq, iv after 6 hrs; assay type: ADME, organism-based, AR-42J; conditions: in vivo; summary of the method: as §1
Pancreas [10] = test: Biodistribution in pancreas of BALB/c mouse bearing rat AR42J cells at 0.37 MBq, iv after 2 hrs; assay type: ADME, organism-based, AR-42J; conditions: in vivo; summary of the method: as §1
Liver [11] = test: Biodistribution in liver of BALB/c mouse bearing rat AR42J cells at 0.37 MBq, iv after 2 hrs; assay type: ADME, organism-based, AR-42J; conditions: in vivo; summary of the method: as §1
Blood [12] = test: Biodistribution in blood of BALB/c mouse bearing rat AR42J cells at 0.37 MBq, iv after 6 hrs; assay type: ADME, organism-based, AR-42J; conditions: in vivo; summary of the method: as §1
Spleen [13] = test: Biodistribution in spleen of BALB/c mouse bearing rat AR42J cells at 0.37 MBq, iv after 24 hrs; assay type: ADME, organism-based, AR-42J; conditions: in vivo; summary of the method: as §1
Blood [14] = test: Biodistribution in blood of BALB/c mouse bearing rat AR42J cells at 0.37 MBq, iv after 24 hrs; assay type: ADME, organism-based, AR-42J; conditions: in vivo; summary of the method: as §1
Stomach [15] = test: Biodistribution in stomach of BALB/c mouse bearing rat AR42J cells at 0.37 MBq, iv after 6 hrs; assay type: ADME, organism-based, AR-42J; conditions: in vivo; summary of the method: as §1
Stomach [16] = test: Biodistribution in stomach of BALB/c mouse bearing rat AR42J cells at 0.37 MBq, iv after 2 hrs under cold condition; assay type: ADME, organism-based, AR-42J; conditions: in vivo; summary of the method: as §2
[17] = Biodistribution in adrenal gland of BALB/c mouse bearing rat AR42J cells at 0.37 MBq, iv after 2 hrs under cold condition; assay type: ADME, organism-based, AR-42J; conditions: in vivo; summary of the method: as §2
[18] = Biodistribution in adrenal gland of BALB/c mouse bearing rat AR42J cells at 0.37 MBq, iv after 24 hrs; assay type: ADME, organism-based, AR-42J; conditions: in vivo; summary of the method: as §1
[19] = target: Somatostatin receptor type 2 (Rattus norvegicus, UniProt P30680); test: Displacement of [111In]DOTA0,Tyr3]octreotide from SSTR2 receptor in rat AR42J cells; assay type: cell-based, AR-42J
Sequence of Somatostatin receptor type 2 (P30680 whole entry): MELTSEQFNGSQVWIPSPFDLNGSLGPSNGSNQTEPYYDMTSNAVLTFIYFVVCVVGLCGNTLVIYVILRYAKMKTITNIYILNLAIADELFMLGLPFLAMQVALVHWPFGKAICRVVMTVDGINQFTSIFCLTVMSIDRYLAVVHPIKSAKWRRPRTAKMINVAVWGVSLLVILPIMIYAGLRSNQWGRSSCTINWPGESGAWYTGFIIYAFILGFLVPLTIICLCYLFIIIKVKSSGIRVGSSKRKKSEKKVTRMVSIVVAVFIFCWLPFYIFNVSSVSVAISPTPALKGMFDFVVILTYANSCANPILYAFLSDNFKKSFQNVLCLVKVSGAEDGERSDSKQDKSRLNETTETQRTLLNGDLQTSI
Summary of the method: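 AR42J cells (DMEM, 10% FCS, 37 °C, 5% CO₂) seeded 8 × 10⁵/well and grown to confluence, washed with DMEM + 0.1% BSA. Incubated 3 h at 37 °C with [¹¹¹In-DOTA⁰,Tyr³]octreotide tracer (40 000 dpm) and unlabeled peptide at 0.1-300 nM. Washed twice; cell-bound activity γ-counted. IC₅₀ from fitted sigmoidal displacement curves with 95% CI.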

[20] = Biodistribution in tumor of BALB/c mouse bearing rat AR42J cells at 0.37 MBq, iv after 6 hrs; assay type: ADME, organism-based, Neoplasm, AR-42J; conditions: in vivo; summary of the method: as §1
[21] = Biodistribution in tumor of BALB/c mouse bearing rat AR42J cells at 0.37 MBq, iv after 2 hrs; assay type: ADME, organism-based, Neoplasm, AR-42J; conditions: in vivo; summary of the method: as §1
Kidney [22] = test: Biodistribution in kidney of BALB/c mouse bearing rat AR42J cells at 0.37 MBq, iv after 2 hrs under cold condition; assay type: ADME, organism-based, AR-42J; conditions: in vivo; summary of the method: as §2
Blood [23] = test: Biodistribution in blood of BALB/c mouse bearing rat AR42J cells at 0.37 MBq, iv after 2 hrs; assay type: ADME, organism-based, AR-42J; conditions: in vivo; summary of the method: as §1
Kidney [24] = test: Biodistribution in kidney of BALB/c mouse bearing rat AR42J cells at 0.37 MBq, iv after 6 hrs; assay type: ADME, organism-based, AR-42J; conditions: in vivo; summary of the method: as §1
Spleen [25] = test: Biodistribution in spleen of BALB/c mouse bearing rat AR42J cells at 0.37 MBq, iv after 2 hrs under cold condition; assay type: ADME, organism-based, AR-42J; conditions: in vivo; summary of the method: as §2
Pancreas [26] = test: Biodistribution in pancreas of BALB/c mouse bearing rat AR42J cells at 0.37 MBq, iv after 2 hrs under cold condition; assay type: ADME, organism-based, AR-42J; conditions: in vivo; summary of the method: as §2
[27] = Biodistribution in tumor of BALB/c mouse bearing rat AR42J cells at 0.37 MBq, iv after 24 hrs; assay type: ADME, organism-based, Neoplasm, AR-42J; conditions: in vivo; summary of the method: as §1
Stomach [28] = test: Biodistribution in stomach of BALB/c mouse bearing rat AR42J cells at 0.37 MBq, iv after 2 hrs; assay type: ADME, organism-based, AR-42J; conditions: in vivo; summary of the method: as §1
Liver [29] = test: Biodistribution in liver of BALB/c mouse bearing rat AR42J cells at 0.37 MBq, iv after 2 hrs under cold condition; assay type: ADME, organism-based, AR-42J; conditions: in vivo; summary of the method: as §2
Pancreas [30] = test: Biodistribution in pancreas of BALB/c mouse bearing rat AR42J cells at 0.37 MBq, iv after 24 hrs; assay type: ADME, organism-based, AR-42J; conditions: in vivo; summary of the method: as §1
[31] = Octanol-water partition coefficient, log D at pH 7.4; assay type: physicochemical
Summary of the method: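 ¹¹¹In-labeled conjugate (~148 kBq) in PBS pH 7.4 mixed 1:1 with n-octanol and shaken 2 min. Phases separated by centrifugation (5 min, 250g); triplicate aliquots of each layer γ-counted. log D = log₁₀(octanol counts/aqueous counts), from at least two independent experiments.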

[32] = Biodistribution in adrenal gland of BALB/c mouse bearing rat AR42J cells at 0.37 MBq, iv after 2 hrs; assay type: ADME, organism-based, AR-42J; conditions: in vivo; summary of the method: as §1
[33] = Biodistribution in adrenal gland of BALB/c mouse bearing rat AR42J cells at 0.37 MBq, iv after 6 hrs; assay type: ADME, organism-based, AR-42J; conditions: in vivo; summary of the method: as §1
[34] = Biodistribution in tumor of BALB/c mouse bearing rat AR42J cells at 0.37 MBq, iv after 2 hrs under cold condition; assay type: ADME, organism-based, Neoplasm, AR-42J; conditions: in vivo; summary of the method: as §2

Compound: C[C@@H](O)[C@@H]1NC(=O)[C@H](CCCCN)NC(=O)[C@@H](Cc2c[nH]c3ccccc23)NC(=O)[C@H](Cc2ccc(O)cc2)NC(=O)[C@@H](NC(=O)[C@@H](Cc2ccccc2)NC(=O)CCCCCn2cc(COc3cc(OCc4cn(CCCCCC(=O)N[C@H](Cc5ccccc5)C(=O)N[C@H]5CSSC[C@@H](C(=O)N[C@H](CO)[C@@H](C)O)NC(=O)[C@H]([C@@H](C)O)NC(=O)[C@H](CCCCN)NC(=O)[C@@H](Cc6c[nH]c7ccccc67)NC(=O)[C@H](Cc6ccc(O)cc6)NC5=O)nn4)cc(C(=O)NCCOc4cc(OCCNC(=O)c5cc(OCc6cn(CCCCCC(=O)N[C@H](Cc7ccccc7)C(=O)N[C@H]7CSSC[C@@H](C(=O)N[C@H](CO)[C@@H](C)O)NC(=O)[C@H]([C@@H](C)O)NC(=O)[C@H](CCCCN)NC(=O)[C@@H](Cc8c[nH]c9ccccc89)NC(=O)[C@H](Cc8ccc(O)cc8)NC7=O)nn6)cc(OCc6cn(CCCCCC(=O)N[C@H](Cc7ccccc7)C(=O)N[C@H]7CSSC[C@@H](C(=O)N[C@H](CO)[C@@H](C)O)NC(=O)[C@H]([C@@H](C)O)NC(=O)[C@H](CCCCN)NC(=O)[C@@H](Cc8c[nH]c9ccccc89)NC(=O)[C@H](Cc8ccc(O)cc8)NC7=O)nn6)c5)cc(C(=O)NS(=O)(=O)CCNC(=O)CN5CCN(CC(=O)O)CCN(CC(=O)O)CCN(CC(=O)O)CC5)c4)c3)nn2)CSSC[C@@H](C(=O)N[C@H](CO)[C@@H](C)O)NC1=O
- Drug uptake (Stomach [1]): 1.13 % ID/g
- Drug uptake (Blood [2]): 0.44 % ID/g
- Drug uptake (Liver [3]): 52.71 % ID/g
- Drug uptake (Pancreas [4]): 2.04 % ID/g
- Drug uptake (Spleen [5]): 16.84 % ID/g
- Drug uptake (Kidney [6]): 10.6 % ID/g
- Drug uptake (Kidney [7]): 4.62 % ID/g
- Drug uptake (Spleen [8]): 23.92 % ID/g
- Drug uptake (Liver [9]): 70.97 % ID/g
- Drug uptake (Pancreas [10]): 1.02 % ID/g
- Drug uptake (Liver [11]): 47.6 % ID/g
- Drug uptake (Blood [12]): 0.62 % ID/g
- Drug uptake (Spleen [13]): 20.26 % ID/g
- Drug uptake (Blood [14]): 2.52 % ID/g
- Drug uptake (Stomach [15]): 1.4 % ID/g
- Drug uptake (Stomach [16]): 3.02 % ID/g
- Drug uptake [17]: 54.56 % ID/g
- Drug uptake [18]: 11.39 % ID/g
- IC50 [19]: 14 nM
- Drug uptake [20]: 1.03 % ID/g
- Drug uptake [21]: 0.52 % ID/g
- Drug uptake (Kidney [22]): 7.44 % ID/g
- Drug uptake (Blood [23]): 0.27 % ID/g
- Drug uptake (Kidney [24]): 7.65 % ID/g
- Drug uptake (Spleen [25]): 23.45 % ID/g
- Drug uptake (Pancreas [26]): 0.29 % ID/g
- Drug uptake [27]: 1.53 % ID/g
- Drug uptake (Stomach [28]): 1.04 % ID/g
- Drug uptake (Liver [29]): 2.96 % ID/g
- Drug uptake (Pancreas [30]): 1.17 % ID/g
- logD [31]: -0.71
- Drug uptake [32]: 4.05 % ID/g
- Drug uptake [33]: 18.98 % ID/g
- Drug uptake [34]: 1.19 % ID/g
